{"source": "ChEMBL document CHEMBL3817726", "about": "“Chemically Diverse Group I p21-Activated Kinase (PAK) Inhibitors Impart Acute Cardiovascular Toxicity with a Narrow Therapeutic Window” (J Med Chem, 2016)", "key": {"[1]": {"target": "Protein kinase C theta type (Homo sapiens) (UniProt Q04759)", "sequence (Q04759 whole entry, looked up)": "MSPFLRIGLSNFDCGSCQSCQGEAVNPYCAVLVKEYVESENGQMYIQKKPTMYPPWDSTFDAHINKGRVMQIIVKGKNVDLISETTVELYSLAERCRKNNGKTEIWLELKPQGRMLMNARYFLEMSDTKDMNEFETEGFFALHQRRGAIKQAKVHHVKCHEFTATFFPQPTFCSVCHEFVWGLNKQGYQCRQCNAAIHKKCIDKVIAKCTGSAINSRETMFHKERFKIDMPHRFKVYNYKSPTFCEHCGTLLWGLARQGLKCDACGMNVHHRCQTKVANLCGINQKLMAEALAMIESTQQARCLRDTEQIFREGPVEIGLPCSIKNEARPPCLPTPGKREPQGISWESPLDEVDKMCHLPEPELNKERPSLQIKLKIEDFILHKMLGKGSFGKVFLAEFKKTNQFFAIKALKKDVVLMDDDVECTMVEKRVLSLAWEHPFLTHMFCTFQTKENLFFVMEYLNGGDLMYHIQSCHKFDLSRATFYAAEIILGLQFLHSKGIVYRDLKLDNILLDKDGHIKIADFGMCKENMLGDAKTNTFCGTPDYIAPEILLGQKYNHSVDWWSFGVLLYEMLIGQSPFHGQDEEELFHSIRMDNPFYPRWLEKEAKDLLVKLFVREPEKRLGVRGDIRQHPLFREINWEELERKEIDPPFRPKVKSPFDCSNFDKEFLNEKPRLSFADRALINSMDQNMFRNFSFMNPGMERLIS", "assay": "Inhibition of recombinant human full length His-tagged PKCtheta expressed in Baculovirus at 1 uM relative to control"}, "[2]": {"target": "Serine/threonine-protein kinase 24 (Homo sapiens) (UniProt Q9Y6E0)", "assay": "Inhibition of recombinant human full length GST-tagged MST3 expressed in Baculovirus at 1 uM relative to control"}, "[3]": {"target": "Serine/threonine-protein kinase 25 (Homo sapiens) (UniProt O00506)", "sequence (O00506 whole entry, looked up)": "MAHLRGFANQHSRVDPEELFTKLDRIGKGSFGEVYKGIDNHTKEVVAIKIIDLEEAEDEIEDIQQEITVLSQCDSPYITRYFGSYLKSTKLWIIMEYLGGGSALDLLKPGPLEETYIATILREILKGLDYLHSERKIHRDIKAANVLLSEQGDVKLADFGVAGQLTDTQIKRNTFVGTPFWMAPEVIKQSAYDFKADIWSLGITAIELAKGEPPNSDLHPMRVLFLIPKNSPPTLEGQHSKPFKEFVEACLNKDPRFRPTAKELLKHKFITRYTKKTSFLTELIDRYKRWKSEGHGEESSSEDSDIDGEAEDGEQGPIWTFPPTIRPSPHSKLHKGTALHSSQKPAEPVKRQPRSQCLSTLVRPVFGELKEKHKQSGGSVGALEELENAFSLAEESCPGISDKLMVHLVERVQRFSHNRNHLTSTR", "assay": "Inhibition of recombinant human full length GST-tagged YSK1 expressed in Baculovirus at 1 uM relative to control"}, "[4]": {"assay": "Cmax associated with acute adverse effect in mouse at 50 mg/kg, ip", "type": "ADME, organism-based", "design": "dose 50 mg/kg, route intraperitoneal", "settings": "in vivo", "summary_of_the_method": "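Mouse tolerability studies tested multiple doses, given orally or intraperitoneally. Plasma drug concentrations were measured, including at a 15 min time point. The minimum concentration associated with adverse clinical signs or death was taken as the adverse Cmax and was converted to an unbound value.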"}, "[5]": {"target": "Serine/threonine-protein kinase Chk1 (Homo sapiens) (UniProt O14757)", "assay": "Inhibition of recombinant human full length His-tagged CHK1 expressed in Baculovirus at 1 uM relative to control"}, "[6]": {"target": "Serine/threonine-protein kinase 4 (Homo sapiens) (UniProt Q13043)", "assay": "Inhibition of recombinant human full length GST-tagged MST1 expressed in Baculovirus at 1 uM relative to control"}, "[7]": {"target": "Sodium-dependent serotonin transporter (Homo sapiens) (UniProt P31645)", "assay": "Inhibition of recombinant human 5HT transporter expressed in CHO cells at 10 uM relative to control", "type": "cell-based"}, "[8]": {"target": "Serine/threonine-protein kinase 26 (Homo sapiens) (UniProt Q9P289)", "assay": "Inhibition of recombinant human full length GST-tagged MST4 expressed in Baculovirus at 1 uM relative to control"}, "[9]": {"target": "5'-AMP-activated protein kinase catalytic subunit alpha-1 (Homo sapiens) (UniProt Q13131)", "sequence (Q13131 whole entry, looked up)": "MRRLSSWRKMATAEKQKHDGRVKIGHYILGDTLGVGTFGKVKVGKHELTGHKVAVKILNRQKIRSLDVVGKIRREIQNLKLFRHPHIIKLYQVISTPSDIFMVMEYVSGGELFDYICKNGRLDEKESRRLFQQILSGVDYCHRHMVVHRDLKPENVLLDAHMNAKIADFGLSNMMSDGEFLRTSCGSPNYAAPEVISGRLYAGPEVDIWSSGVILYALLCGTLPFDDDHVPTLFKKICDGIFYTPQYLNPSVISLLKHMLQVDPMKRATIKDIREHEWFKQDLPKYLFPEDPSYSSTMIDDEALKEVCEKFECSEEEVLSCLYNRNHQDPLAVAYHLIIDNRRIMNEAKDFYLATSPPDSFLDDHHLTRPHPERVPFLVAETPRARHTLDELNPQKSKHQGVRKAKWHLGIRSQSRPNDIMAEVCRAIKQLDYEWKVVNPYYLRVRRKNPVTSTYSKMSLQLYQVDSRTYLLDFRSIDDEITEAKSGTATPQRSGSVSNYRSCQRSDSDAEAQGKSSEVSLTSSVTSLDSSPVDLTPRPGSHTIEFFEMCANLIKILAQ", "assay": "Inhibition of recombinant human PRKAA1 at 1 uM relative to control"}, "[10]": {"target": "Serine/threonine-protein kinase PAK 5 (Homo sapiens) (UniProt Q9P286)", "assay": "Inhibition of recombinant human full length His-tagged PAK5 expressed in Baculovirus at 1 uM relative to control"}, "[11]": {"target": "Tyrosine-protein kinase ABL2 (Homo sapiens) (UniProt P42684)", "assay": "Inhibition of recombinant human full length His-tagged ARG expressed in Baculovirus at 1 uM relative to control"}, "[12]": {"target": "CDK7/Cyclin H/MNAT1 (Homo sapiens) (UniProt P51946+P50613+P51948)", "assay": "Inhibition of recombinant human full length His-tagged CDK7/cyclin H/MNAT1 expressed in Baculovirus at 1 uM relative to control"}, "[13]": {"target": "Ribosomal protein S6 kinase alpha-3 (Homo sapiens) (UniProt P51812)", "sequence (P51812 whole entry)": "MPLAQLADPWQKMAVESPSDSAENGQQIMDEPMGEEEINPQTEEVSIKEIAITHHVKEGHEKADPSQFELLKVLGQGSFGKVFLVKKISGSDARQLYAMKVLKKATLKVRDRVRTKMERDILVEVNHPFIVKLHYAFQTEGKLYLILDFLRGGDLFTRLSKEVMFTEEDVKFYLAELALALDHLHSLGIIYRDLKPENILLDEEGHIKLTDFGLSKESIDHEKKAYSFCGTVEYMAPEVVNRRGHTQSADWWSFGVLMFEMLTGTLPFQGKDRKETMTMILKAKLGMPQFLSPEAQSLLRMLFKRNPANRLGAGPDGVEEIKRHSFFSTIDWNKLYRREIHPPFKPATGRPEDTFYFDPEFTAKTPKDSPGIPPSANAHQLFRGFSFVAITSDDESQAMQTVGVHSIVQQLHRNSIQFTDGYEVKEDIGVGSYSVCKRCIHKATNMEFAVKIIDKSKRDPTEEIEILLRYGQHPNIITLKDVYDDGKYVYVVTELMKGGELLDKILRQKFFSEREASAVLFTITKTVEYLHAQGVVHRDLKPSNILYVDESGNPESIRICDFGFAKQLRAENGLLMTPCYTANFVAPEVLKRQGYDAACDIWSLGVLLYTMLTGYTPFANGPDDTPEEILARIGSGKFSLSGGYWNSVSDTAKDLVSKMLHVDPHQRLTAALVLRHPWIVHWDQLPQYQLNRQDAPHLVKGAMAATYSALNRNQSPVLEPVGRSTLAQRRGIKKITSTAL", "assay": "Inhibition of recombinant human full length GST-tagged RSK3 expressed in insect cells at 1 uM relative to control"}, "[14]": {"target": "MAP/microtubule affinity-regulating kinase 3 (Homo sapiens) (UniProt P27448)", "assay": "Inhibition of recombinant human full length GST-tagged MARK3 expressed in Baculovirus at 1 uM relative to control"}, "[15]": {"target": "Ribosomal protein S6 kinase alpha-2 (Homo sapiens) (UniProt Q15349)", "assay": "Inhibition of recombinant human full length His-tagged RSK2 expressed in Baculovirus at 1 uM relative to control"}, "[16]": {"target": "cAMP-dependent protein kinase catalytic subunit alpha (Homo sapiens) (UniProt P17612)", "assay": "Inhibition of recombinant human full length His-tagged PRKACA expressed in Escherichia coli at 1 uM relative to control"}, "[17]": {"target": "Testis-specific serine/threonine-protein kinase 1 (Homo sapiens) (UniProt Q9BXA7)", "sequence (Q9BXA7 whole entry)": "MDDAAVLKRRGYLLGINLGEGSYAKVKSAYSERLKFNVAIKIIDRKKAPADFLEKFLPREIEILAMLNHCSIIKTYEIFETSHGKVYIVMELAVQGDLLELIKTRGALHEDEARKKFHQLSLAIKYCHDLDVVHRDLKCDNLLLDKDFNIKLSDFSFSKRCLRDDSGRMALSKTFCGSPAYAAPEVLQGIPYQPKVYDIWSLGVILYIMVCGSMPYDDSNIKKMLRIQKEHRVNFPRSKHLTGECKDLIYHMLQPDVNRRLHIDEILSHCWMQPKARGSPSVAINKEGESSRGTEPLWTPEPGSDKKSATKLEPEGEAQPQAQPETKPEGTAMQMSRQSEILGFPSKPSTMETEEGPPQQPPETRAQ", "assay": "Inhibition of recombinant human full length His-tagged TSSK1 expressed in Baculovirus at 1 uM relative to control"}, "[18]": {"assay": "Ratio of fCmax associated with acute adverse effect in mouse at 50 mg/kg, ip to IC50 for PAK1/2-mediated phosphorylation of MEK1 at serine 298 in human EBC1 cells", "summary_of_the_method": "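Mouse tolerability study run at multiple doses, here by i.p. injection. Plasma drug levels were measured, and total concentration was converted to unbound. The minimum unbound Cmax associated with adverse effects (C_max,adverse,u) was divided by the cellular IC50 for inhibition of PAK1/2-mediated MEK1 S298 phosphorylation.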"}, "[19]": {"assay": "Fraction unbound in mouse plasma at 50 mg/kg, ip", "type": "ADME, organism-based"}, "[20]": {"target": "Tyrosine-protein kinase Mer (Homo sapiens) (UniProt Q12866)", "assay": "Inhibition of recombinant human GST-tagged Mer expressed in Baculovirus at 1 uM relative to control"}, "[21]": {"target": "Serine/threonine-protein kinase PAK 6 (Homo sapiens) (UniProt Q9NQU5)", "settings": "1 uM"}, "[22]": {"target": "Protein kinase C alpha type (Homo sapiens) (UniProt P17252)", "assay": "Inhibition of recombinant human full length PKCalpha expressed in Baculovirus at 1 uM relative to control"}, "[23]": {"target": "5'-AMP-activated protein kinase catalytic subunit alpha-2 (Homo sapiens) (UniProt P54646)", "assay": "Inhibition of recombinant human PRKAA2 at 1 uM relative to control"}, "[24]": {"target": "Phosphorylase b kinase gamma catalytic chain, skeletal muscle/heart isoform (Homo sapiens) (UniProt Q16816)", "assay": "Inhibition of recombinant human full length GST-tagged PHKgamma 1 expressed in Baculovirus at 1 uM relative to control"}, "[25]": {"target": "Serine/threonine-protein kinase MARK1 (Homo sapiens) (UniProt Q9P0L2)", "sequence (Q9P0L2 whole entry, looked up)": "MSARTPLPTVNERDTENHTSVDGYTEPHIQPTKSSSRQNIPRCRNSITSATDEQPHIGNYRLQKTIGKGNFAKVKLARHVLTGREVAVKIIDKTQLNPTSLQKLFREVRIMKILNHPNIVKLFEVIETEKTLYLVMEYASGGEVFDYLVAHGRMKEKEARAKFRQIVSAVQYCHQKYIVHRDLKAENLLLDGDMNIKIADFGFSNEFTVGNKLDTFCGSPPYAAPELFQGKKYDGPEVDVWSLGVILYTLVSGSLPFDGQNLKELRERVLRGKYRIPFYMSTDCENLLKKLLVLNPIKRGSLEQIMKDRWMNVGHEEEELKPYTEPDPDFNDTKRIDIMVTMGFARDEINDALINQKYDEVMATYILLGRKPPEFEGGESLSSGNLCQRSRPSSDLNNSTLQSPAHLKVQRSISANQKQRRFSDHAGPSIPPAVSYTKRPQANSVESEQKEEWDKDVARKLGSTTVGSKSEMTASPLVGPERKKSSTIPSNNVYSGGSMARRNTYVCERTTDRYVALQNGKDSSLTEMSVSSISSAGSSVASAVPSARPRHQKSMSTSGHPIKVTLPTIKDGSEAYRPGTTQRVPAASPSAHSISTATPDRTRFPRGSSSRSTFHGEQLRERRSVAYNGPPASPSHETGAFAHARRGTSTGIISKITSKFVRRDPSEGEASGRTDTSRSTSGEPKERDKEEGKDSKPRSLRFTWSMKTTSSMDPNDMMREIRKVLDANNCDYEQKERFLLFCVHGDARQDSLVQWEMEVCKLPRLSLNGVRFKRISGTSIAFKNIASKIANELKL", "assay": "Inhibition of recombinant human full length GST-tagged MARK1 expressed in Baculovirus at 1 uM relative to control"}, "[26]": {"target": "Proto-oncogene tyrosine-protein kinase receptor Ret (Homo sapiens) (UniProt P07949)", "assay": "Inhibition of recombinant human full length GST-tagged RET expressed in Baculovirus at 1 uM relative to control"}, "[27]": {"assay": "Cmax in mouse at 50 mg/kg, ip", "type": "ADME, organism-based", "design": "dose 50 mg/kg, route intraperitoneal", "settings": "in vivo"}, "[28]": {"target": "Glycogen synthase kinase-3 beta (Homo sapiens) (UniProt P49841)", "assay": "Inhibition of recombinant human full length His-tagged GSK3beta expressed in Baculovirus at 1 uM relative to control"}, "[29]": {"target": "Ribosomal protein S6 kinase alpha-6 (Homo sapiens) (UniProt Q9UK32)", "assay": "Inhibition of recombinant human full length GST-tagged RSK4 expressed in Baculovirus at 1 uM relative to control"}, "[30]": {"target": "High affinity nerve growth factor receptor (Homo sapiens) (UniProt P04629)", "assay": "Inhibition of recombinant human His-tagged TRKA (441 to 796 residues) expressed in Baculovirus at 1 uM relative to control"}, "[31]": {"target": "Serine/threonine-protein kinase Chk2 (Homo sapiens) (UniProt O96017)", "assay": "Inhibition of recombinant human full length His-tagged CHK2 expressed in Baculovirus at 1 uM relative to control"}, "[32]": {"target": "Adenosine receptor A2a (Homo sapiens) (UniProt P29274)", "sequence (P29274 whole entry)": "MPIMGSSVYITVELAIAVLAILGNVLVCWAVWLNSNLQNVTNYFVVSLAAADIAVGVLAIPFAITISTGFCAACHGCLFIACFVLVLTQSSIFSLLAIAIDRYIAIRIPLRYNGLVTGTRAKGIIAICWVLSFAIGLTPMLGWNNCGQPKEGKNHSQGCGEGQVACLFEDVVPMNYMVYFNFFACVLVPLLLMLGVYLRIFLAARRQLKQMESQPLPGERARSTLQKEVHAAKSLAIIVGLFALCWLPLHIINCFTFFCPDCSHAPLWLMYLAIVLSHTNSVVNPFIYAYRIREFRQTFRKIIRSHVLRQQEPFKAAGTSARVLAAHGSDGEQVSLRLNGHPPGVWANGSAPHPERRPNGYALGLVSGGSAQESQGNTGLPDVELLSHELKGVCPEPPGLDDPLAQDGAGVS", "assay": "Inhibition of recombinant human adenosine A2A receptor expressed in HEK293 cells at 10 uM relative to control", "type": "cell-based"}, "[33]": {"target": "Tyrosine-protein kinase Lyn (Homo sapiens) (UniProt P07948)", "assay": "Inhibition of recombinant human full length His-tagged LynB expressed in Baculovirus at 1 uM relative to control"}, "[34]": {"target": "Serine/threonine-protein kinase PAK 4 (Homo sapiens) (UniProt O96013)", "settings": "1 uM"}, "[35]": {"target": "Receptor-type tyrosine-protein kinase FLT3 (Homo sapiens) (UniProt P36888)", "sequence (P36888 whole entry)": "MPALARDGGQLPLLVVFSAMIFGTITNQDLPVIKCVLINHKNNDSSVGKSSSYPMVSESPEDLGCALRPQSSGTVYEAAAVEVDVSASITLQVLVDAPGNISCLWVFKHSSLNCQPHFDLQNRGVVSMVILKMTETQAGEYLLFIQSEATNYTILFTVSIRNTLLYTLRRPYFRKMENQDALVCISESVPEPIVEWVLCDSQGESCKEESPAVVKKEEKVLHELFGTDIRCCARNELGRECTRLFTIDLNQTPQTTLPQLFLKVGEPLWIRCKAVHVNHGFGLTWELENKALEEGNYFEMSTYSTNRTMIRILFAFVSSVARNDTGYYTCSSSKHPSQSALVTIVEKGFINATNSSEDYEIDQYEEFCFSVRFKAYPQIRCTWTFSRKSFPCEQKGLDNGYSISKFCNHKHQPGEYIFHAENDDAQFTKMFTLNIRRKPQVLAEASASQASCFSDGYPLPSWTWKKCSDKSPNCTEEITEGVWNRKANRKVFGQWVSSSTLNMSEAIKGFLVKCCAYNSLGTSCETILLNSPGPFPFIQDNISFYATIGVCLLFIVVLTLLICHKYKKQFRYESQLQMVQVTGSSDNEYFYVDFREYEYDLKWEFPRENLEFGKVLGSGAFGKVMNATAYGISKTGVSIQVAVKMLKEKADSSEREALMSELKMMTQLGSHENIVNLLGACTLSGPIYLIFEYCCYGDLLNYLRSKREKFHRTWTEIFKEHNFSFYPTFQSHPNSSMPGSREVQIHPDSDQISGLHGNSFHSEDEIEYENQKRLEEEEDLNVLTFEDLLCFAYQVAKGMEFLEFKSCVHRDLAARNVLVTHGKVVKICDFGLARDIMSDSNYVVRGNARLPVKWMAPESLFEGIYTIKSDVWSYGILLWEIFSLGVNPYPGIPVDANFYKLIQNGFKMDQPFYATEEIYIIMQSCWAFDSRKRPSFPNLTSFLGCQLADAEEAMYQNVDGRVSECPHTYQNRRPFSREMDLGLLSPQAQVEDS", "assay": "Inhibition of recombinant human full length His-tagged FLT3 expressed in Baculovirus at 1 uM relative to control"}, "[36]": {"target": "Tyrosine-protein kinase Yes (Homo sapiens) (UniProt P07947)", "assay": "Inhibition of recombinant human full length GST-tagged YES expressed in Baculovirus at 1 uM relative to control"}, "[37]": {"target": "Proto-oncogene tyrosine-protein kinase Src (Homo sapiens) (UniProt P12931)", "assay": "Inhibition of recombinant human full length His-tagged SRC expressed in Baculovirus at 1 uM relative to control"}, "[38]": {"target": "Adenosine receptor A1 (Homo sapiens) (UniProt P30542)", "assay": "Inhibition of recombinant human adenosine A1 receptor expressed in CHO cells at 10 uM relative to control", "type": "cell-based"}, "Mus musculus": {"tested_on": "Mus musculus", "assay": "fCmax associated with acute adverse effect in mouse at 50 mg/kg, ip", "type": "ADME, organism-based", "settings": "in vivo", "summary_of_the_method": "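Mouse tolerability studies at multiple doses, oral or intraperitoneal. Minimum unbound plasma concentration associated with adverse effects (total Cmax converted to unbound) compared with IC50 for inhibition of MEK1 S298 phosphorylation in cells.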"}}}
{"smiles": "Cc1nc(Nc2n[nH]c3c2CN(C(=O)N[C@H](CN(C)C)c2ccccc2)C3(C)C)c2sccc2n1", "note": "[PF-03758309]", "values": [{"measurement": "inhibition", "setting": "[1]", "result": "> 75", "unit": "%"}, {"measurement": "inhibition", "setting": "[2]", "result": "> 75", "unit": "%"}, {"measurement": "inhibition", "setting": "[3]", "result": "> 75", "unit": "%"}, {"measurement": "Cmax", "setting": "[4]", "result": 10, "unit": "µM"}, {"measurement": "inhibition", "setting": "[5]", "result": "> 75", "unit": "%"}, {"measurement": "inhibition", "setting": "[6]", "result": "> 75", "unit": "%"}, {"measurement": "inhibition", "setting": "[7]", "result": "> 75", "unit": "%"}, {"measurement": "inhibition", "setting": "[8]", "result": "> 75", "unit": "%"}, {"measurement": "inhibition", "setting": "[9]", "result": "> 75", "unit": "%"}, {"measurement": "inhibition", "setting": "[10]", "result": "> 75", "unit": "%"}, {"measurement": "inhibition", "setting": "[11]", "result": "> 75", "unit": "%"}, {"measurement": "inhibition", "setting": "[12]", "result": "> 75", "unit": "%"}, {"measurement": "inhibition", "setting": "[13]", "result": "> 75", "unit": "%"}, {"measurement": "inhibition", "setting": "[14]", "result": "> 75", "unit": "%"}, {"measurement": "inhibition", "setting": "[15]", "result": "> 75", "unit": "%"}, {"measurement": "inhibition", "setting": "[16]", "result": "> 75", "unit": "%"}, {"measurement": "inhibition", "setting": "[17]", "result": "> 75", "unit": "%"}, {"measurement": "Ratio", "setting": "[18]", "result": 1}, {"measurement": "fraction unbound", "setting": "[19]", "result": 0.163}, {"measurement": "inhibition", "setting": "[20]", "result": "> 75", "unit": "%"}, {"measurement": "inhibition", "setting": "[21]", "result": "> 75", "unit": "%"}, {"measurement": "inhibition", "setting": "[22]", "result": "> 75", "unit": "%"}, {"measurement": "inhibition", "setting": "[23]", "result": "> 75", "unit": "%"}, {"measurement": "inhibition", "setting": "[24]", "result": "> 75", "unit": "%"}, {"measurement": "inhibition", "setting": "[25]", "result": "> 75", "unit": "%"}, {"measurement": "inhibition", "setting": "[26]", "result": "> 75", "unit": "%"}, {"measurement": "Cmax", "setting": "[27]", "result": 10, "unit": "µM"}, {"measurement": "inhibition", "setting": "[28]", "result": "> 75", "unit": "%"}, {"measurement": "inhibition", "setting": "[29]", "result": "> 75", "unit": "%"}, {"measurement": "inhibition", "setting": "[30]", "result": "> 75", "unit": "%"}, {"measurement": "inhibition", "setting": "[31]", "result": "> 75", "unit": "%"}, {"measurement": "inhibition", "setting": "[32]", "result": "> 75", "unit": "%"}, {"measurement": "inhibition", "setting": "[33]", "result": "> 75", "unit": "%"}, {"measurement": "inhibition", "setting": "[34]", "result": "> 75", "unit": "%"}, {"measurement": "inhibition", "setting": "[35]", "result": "> 75", "unit": "%"}, {"measurement": "inhibition", "setting": "[36]", "result": "> 75", "unit": "%"}, {"measurement": "inhibition", "setting": "[37]", "result": "> 75", "unit": "%"}, {"measurement": "inhibition", "setting": "[38]", "result": "> 75", "unit": "%"}, {"measurement": "fCmax", "setting": "Mus musculus", "result": 1.6, "unit": "µM"}]}
